# High-throughput results from PubChem.
# NF-kB neuron act: compounds increasing NF-kB expression in human neuronal cells. NF-kB reporter expression; stronger effect = higher value. fold change at 12.5 µM. actives 1.6% (n = 190,000). AID 1239; in the data active = fold change above about 3.3
# Pf gametocyte: P. falciparum stage V gametocyte viability inhibition. P. falciparum stage V gametocytes, ATP luminescence, 24 h. AID 743093. actives 0.065% (n = 150,000). inhibition, % at 10.9 µM;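 active = inhibition above the mean plus 3 SD of compounds within the control limits, set per campaign, cut at about 38% in these data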
# STAT3 act: STAT3 signaling activation | activation (% of control), % at 5.6 µM | AID 871 | actives 0.91% (n = 190,000) | U3A cells, IL-6 STAT3-luciferase reporter, luminescence; 100% = signal with IL-6 EC80 alone;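 active = activation above the screen-wide mean of compound activation plus 3 SD, cut at about 130% in these data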
#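 Detection: reporter luminescence signal / Assay system: STAT1-lacking human U3A cells, STAT3 luciferase reporter / Incubation: compound pre-incubation 1 h before IL-6, then 6 h stimulation at 37 °C / Control set: IL-6-only high control / Read-out: % activation relative to IL-6 control / Probe or stimulus: Interleukin-6, 33 ng/mL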
# STAT1 act: increases IFN-gamma driven STAT1 reporter signal; actives 2.6% (n = 200,000); activation (% of control), % at 5.5 µM; NIH 3T3 STAT1-luciferase reporter, luminescence; 100% = IFN-gamma alone, no compound;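 active = activation above the screen-wide mean activation plus 3 SD, cut at about 130% in these data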
# STAT1 blocker: reduces IFN-gamma driven STAT1 reporter signal | NIH 3T3 STAT1-luciferase reporter, luminescence | actives 0.35% (n = 200,000) | inhibition, % at 5.5 µM;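 active = inhibition above a set limit, the mean inhibition across all tested compounds plus 3 SD, cut at about 34% in these data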
# APP 5'UTR act: activates APP 5'UTR luciferase reporter | actives 1% (n = 190,000) | activation, % at 2 µM | SH-SY5Y APP 5'UTR luciferase reporter, luminescence; zero percent = DMSO vehicle wells;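 active = activation above a set limit, based on mean plus 3 SD of controls, cut at about 140% in these data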
# STAT1 activ conf: STAT1 activation, confirmation assay; shares compounds with STAT1 act; NIH 3T3 STAT1-luciferase reporter, IFN-gamma potentiation, luminescence; 100% = IFN-gamma EC80 alone, no compound; activation (% of control), % at 5.7 µM; actives 97% (n = 1,200);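 active = activation above a set limit carried over from the earlier primary STAT1 screen, cut at about 140% in these data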
# NFkB act STAT1ct: activates NF-kappaB, counter-screen to STAT1 activators; shares compounds with STAT1 act; HEK293T NF-kB luciferase reporter, TNF-alpha stimulated, luminescence; 100% = TNF-alpha with vehicle only; activation (% of control), % at 5.7 µM; actives 43% (n = 1,200); AID 1306;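 active = activation above the mean of solvent-only control wells plus 3 SD, set per campaign, cut at about 130% in these data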;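 also: TNF-alpha given at a submaximal dose yielding about 80% of full reporter signal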
# STAT3 act 2: activates human STAT3, counter-screen to STAT1 activators; activation (% of control), % at 5.7 µM; U3A cells STAT3-luciferase reporter, IL-6, luminescence; cells lack STAT1; 100 = IL-6 alone, no compound effect; actives 46% (n = 1,200); shares compounds with STAT1 act; AID 1316;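 active = activation above the solvent-only control well mean plus 3 SD, set per plate batch, cut at about 110% in these data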;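 also: higher means more STAT3 reporter activation so hits are non-selective activators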
# Hits are given with their value; – = inactive; · = no result shown. Only some compounds are listed: those with a hit (about 3.9% of all), similar ones and a draw of the others.
SMILES,NF-kB neuron act,Pf gametocyte,STAT3 act,STAT1 act,STAT1 blocker,APP 5'UTR act,STAT1 activ conf,NFkB act STAT1ct,STAT3 act 2
Fc1ccccc1CSc1nnc(-c2cccnc2)o1,3.45,–,–,161.0,–,–,147.1,–,–
CSc1ncc(-c2ccc(Cl)cc2)[nH]1,·,–,·,·,·,·,·,·,·
Cc1[nH]c2ccccc2c1/C=C/c1nc2ccccc2c(=O)[nH]1,·,–,·,·,·,·,·,·,·
CCOc1ccc(OCC(=O)Nc2ccc(OC)cc2[N+](=O)[O-])cc1,–,–,–,–,–,–,·,·,·
COCCNC(=O)COc1ccc(Br)cc1Cl,–,·,–,–,–,–,·,·,·
N#C/C(=C/c1ccco1)c1nc2ccccc2s1,8.1,·,–,165,–,186,226,–,140
O=C(Nc1nccs1)c1ccc(-c2ccccc2Cl)o1,–,·,–,152,–,156,178,136,–
N/C(=N\OC(=O)c1ccccc1)c1cccnc1,–,–,–,–,–,–,·,·,·
COc1ccccc1N1CCN(Cc2ccc(OC)c(OC)c2OC)CC1,–,–,–,–,–,–,·,·,·
CC(/C=C/c1ccc(OCc2ccccc2)cc1)=N\O,–,–,–,157,–,–,177,134,112
CCCCS(=O)(=O)/C=C\C=C/S(=O)(=O)CCCC,–,·,–,307.0,–,–,210.0,–,–
COc1ccc(NC(=O)c2ccc(-c3ccc([N+](=O)[O-])cc3)o2)cc1,–,–,–,–,–,–,·,·,·
CCCCNC(=S)Nc1ccc(-c2nc3ccc(C)cc3s2)cc1,11,–,–,151,–,180,210,143,–
COc1ccc2occ(C(C)=O)c2c1,–,·,–,–,–,–,·,·,·
CCC(=O)Nc1ccc2oc(-c3cccnc3)nc2c1,·,–,·,·,·,·,·,·,·
CCOCCCn1c(SCc2nc3ccccc3s2)nc2ccccc2c1=O,–,–,–,–,–,–,·,·,·
N/C(=N\N=C\c1cccc([N+](=O)[O-])c1)c1nonc1N,·,–,·,·,·,·,·,·,·
Cc1cc([N+](=O)[O-])nn1Cc1ccc(C(=O)N/N=C/c2ccc(N(C)C)cc2)cc1,·,–,·,·,·,·,·,·,·
C=CCN=c1scc(C)n1/N=C/c1ccc(O)c(O)c1,–,–,–,–,–,–,·,·,·
COc1cc(-c2nnc(COC(=O)CSc3cc(C)c4ccccc4n3)o2)cc(OC)c1OC,–,·,–,–,–,–,·,·,·
O=C(Nc1ccc(-c2nc3ncccc3o2)cc1)c1ccco1,–,–,–,160,–,–,173,–,–
O=C(O)c1ccccc1-c1csc(-c2ccccc2)n1,–,–,–,–,–,–,·,·,·
Cc1nn2c([nH]c(=O)c3ccccc32)c1C=O,–,·,–,–,–,–,·,·,·
Cc1ccc(C(=O)c2sc3nsc(C)c3c2N)cc1,6.3,–,–,154,–,198,239,145,114
COCCNc1nnc(SC(C)C(=O)Nc2ccc(-c3nc4ccc(C)cc4s3)cc2)s1 (stereo not given),4.5,–,–,160,–,–,200,–,–
SMILES,NF-kB neuron act,Pf gametocyte,STAT3 act,STAT1 act,STAT1 blocker,APP 5'UTR act,STAT1 activ conf,NFkB act STAT1ct,STAT3 act 2
Brc1ccc(COc2ncnc3ccccc23)cc1,–,–,–,–,–,–,·,·,·
N#C/C(=C/c1ccc(-c2cc(C(=O)O)cc(C(=O)O)c2)o1)c1nc2ccccc2s1,–,·,–,–,–,–,·,·,·
CCOC(=O)c1ccc(N2CCCCC2)c(NS(=O)(=O)c2ccc(C)cc2)c1,·,–,·,·,·,·,·,·,·
Cc1nc2nc(-c3ccccc3)nn2c(C)c1C,·,–,·,·,·,·,·,·,·
O=C(/C=C/c1ccc(F)cc1)NCc1cccs1,–,–,–,–,–,–,·,·,·
COc1ccccc1CN1CCNC(=O)C1CC(=O)NCCc1cnccn1 (stereo not given),·,–,–,–,–,–,·,·,·
O=C1/C(=C/Nc2cccc([N+](=O)[O-])c2)CCc2ccccc21,4.5,–,–,169,–,140,212,134,–
CC(C)(C)C(=O)c1cnc(Nc2ccccc2Cl)s1,5.1,·,–,158.1,–,–,204.3,–,111.0
Cc1ccc2nc(-c3ccc(NC(=O)c4ccco4)cc3)[nH]c2c1,–,·,–,160,–,–,187,136,–
COc1ccc2c(c1)CC/C2=N\OC(=O)c1ccccc1C,5.9,–,–,159,–,153,182,134,–
O=C(/C(C=Nc1cccc(C(F)(F)F)c1)=C(/O)c1ccco1)C(F)(F)F,–,–,–,–,–,–,·,·,·
COc1ccc(S(=O)(=O)N(C)C[C@H]2Oc3ccc(NC(=O)NC4CCCCC4)cc3C(=O)N([C@H](C)CO)C[C@@H]2C)cc1,·,–,·,·,·,·,·,·,·
Cc1occc1C(=O)Nc1cccc2ccccc12,7.7,·,–,172,–,135,219,137,–
CCCn1nnc(NC(=O)c2ccc3ccccc3c2)n1,–,·,–,154.2,–,–,–,–,–
CCCn1nnc(NC(=O)c2cccc(OCC)c2)n1,–,–,–,–,–,–,·,·,·
Cc1nc([N+](=O)[O-])cn1CC(=O)Nc1ccc([N+](=O)[O-])cc1,·,–,·,·,·,·,·,·,·
CCC(=O)Nc1ccc2oc(-c3ccccc3Br)nc2c1,5.65,–,–,159.8,–,–,190.3,138.2,–
Cc1ccc(/C=C2\CCC3=C2OC(N)=C(C#N)C3c2ccc(C)cc2)cc1 (stereo not given),–,·,–,–,–,–,·,·,·
CNc1nc(N2CCc3ccccc32)ncc1F,5.08,·,–,167.2,–,–,194.3,138.6,114.4
CS(=O)(=O)N1N=C(c2ccc(Br)cc2)CC1c1ccc2c(c1)OCO2 (stereo not given),5.45,·,–,154.6,–,–,202.9,135.5,124.7
CCc1ccc(-c2cn3c(n2)SCC3)cc1,7.2,·,–,154,–,–,200,–,–
COc1ccc(CC(=O)Nc2cccc(-c3nnc(-c4ccc(C)cc4)o3)c2)cc1OC,–,–,–,–,–,–,·,·,·
Cc1ccc2nc(-c3ccc(NC(=O)CN4C(=O)NC(C)(c5ccc(OC(F)F)cc5)C4=O)cc3)sc2c1 (stereo not given),–,–,–,155,–,150,186,–,113
CCn1c(=NC(=O)COc2ccccc2)sc2cccc(F)c21,·,–,·,·,·,·,·,·,·
COC(=O)c1sccc1NC(=O)CC1C(=O)NCCN1C(=O)c1ccc(C)c(C)c1 (stereo not given),·,–,·,·,·,·,·,·,·
O=C(Nc1cccc(-c2nnc(-c3ccccc3)o2)c1)C1CC1,–,–,–,–,–,–,·,·,·
CCN(CC)c1ncnc2c1ncn2Cc1c(Cl)cccc1Cl,–,–,–,–,–,–,·,·,·
Cc1sc2nc3c4ccccc4c(NCc4ccco4)nn3c(=O)c2c1C,3.75,·,–,156.6,–,135.9,207.9,154.9,114.4
